Laboratory results as given in ChEMBL document CHEMBL3124806, “Imidazopyridine-fused [1,3]-diazepinones: synthesis and antiproliferative activity” (Eur J Med Chem, 2014).

Experiments:
Assay type in all cases: functional
HT-29 = assay: Cytotoxicity against human HT-29 cells assessed as cell growth at 10 uM after 48 hrs by SRB assay relative to untreated control; details: HT-29, 48 h, read-out: Activity
In short: (§1)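 NCI-60 panel screen at a single concentration of 10 μM with 48 h incubation. Cell density measured by sulforhodamine B protein-binding dye and read spectrophotometrically. Growth expressed as percent of untreated control cells.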

IGROV-1 = assay: Cytotoxicity against human IGROV1 cells assessed as cell growth at 10 uM after 48 hrs by SRB assay relative to untreated control; details: IGROV-1, 48 h, read-out: Activity; in short: as §1
SK-OV-3 = assay: Cytotoxicity against human SKOV3 cells assessed as cell growth at 10 uM after 48 hrs by SRB assay relative to untreated control; details: SK-OV-3, 48 h, read-out: Activity
In short: (§2)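 NCI-60 single-dose screen. Compounds were added to the cultures at 10 μM and incubated for 48 h. The end point was sulforhodamine B protein staining read spectrophotometrically. Growth is reported as percent of untreated control cells.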

K562 = assay: Cytotoxicity against human K562 cells assessed as cell growth at 10 uM after 48 hrs by SRB assay relative to untreated control; details: K562, 48 h, read-out: Activity; in short: as §1
MOLT-4 = assay: Cytotoxicity against human MOLT4 cells assessed as cell growth at 10 uM after 48 hrs by SRB assay relative to untreated control; details: MOLT-4, 48 h, read-out: Activity
In short: (§3)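 NCI-60 one-dose screen: each agent added at 10 µM, cultures incubated 48 h. Endpoint by sulforhodamine B protein-binding dye read spectrophotometrically; growth expressed as percent of untreated control cells.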

SF-539 = assay: Cytotoxicity against human SF539 cells assessed as cell growth at 10 uM after 48 hrs by SRB assay relative to untreated control; details: SF-539, 48 h, read-out: Activity; in short: as §3
MDA-MB-435 = assay: Cytotoxicity against human MDA-MB-435 cells assessed as cell growth at 10 uM after 48 hrs by SRB assay relative to untreated control; details: MDA-MB-435, 48 h, read-out: Activity; in short: as §3
U-251 = assay: Cytotoxicity against human U251 cells assessed as cell growth at 10 uM after 48 hrs by SRB assay relative to untreated control; details: U-251, 48 h, read-out: Activity; in short: as §2
TK-10 = assay: Cytotoxicity against human TK10 cells assessed as cell growth at 10 uM after 48 hrs by SRB assay relative to untreated control; details: TK-10, 48 h, read-out: Activity; in short: as §2
SW-620 = assay: Cytotoxicity against human SW620 cells assessed as cell growth at 10 uM after 48 hrs by SRB assay relative to untreated control; details: SW-620, 48 h, read-out: Activity; in short: as §2
ACHN = assay: Cytotoxicity against human ACHN cells assessed as cell growth at 10 uM after 48 hrs by SRB assay relative to untreated control; details: read-out: Activity; in short: as §1
SNB-19 = assay: Cytotoxicity against human SNB19 cells assessed as cell growth at 10 uM after 48 hrs by SRB assay relative to untreated control; details: SNB-19, 48 h, read-out: Activity; in short: as §2
NCI-H322M = assay: Cytotoxicity against human NCI-H322M cells assessed as cell growth at 10 uM after 48 hrs by SRB assay relative to untreated control; details: read-out: Activity; in short: as §3
[1] = Cytotoxicity against human UO31 cells assessed as cell growth at 10 uM after 48 hrs by SRB assay relative to untreated control; details: UO-31, 48 h, read-out: Activity; in short: as §2
SF-295 = assay: Cytotoxicity against human SF295 cells assessed as cell growth at 10 uM after 48 hrs by SRB assay relative to untreated control; details: SF-295, 48 h, read-out: Activity; in short: as §3
OVCAR-8 = assay: Cytotoxicity against human OVCAR8 cells assessed as cell growth at 10 uM after 48 hrs by SRB assay relative to untreated control; details: OVCAR-8, 48 h, read-out: Activity; in short: as §3
T47D = assay: Cytotoxicity against human T47D cells assessed as cell growth at 10 uM after 48 hrs by SRB assay relative to untreated control; details: read-out: Activity; in short: as §2
RPMI-8226 = assay: Cytotoxicity against human RPMI8226 cells assessed as cell growth at 10 uM after 48 hrs by SRB assay relative to untreated control; details: RPMI-8226, 48 h, read-out: Activity; in short: as §3
HOP-92 = assay: Cytotoxicity against human HOP92 cells assessed as cell growth at 10 uM after 48 hrs by SRB assay relative to untreated control; details: HOP-92, 48 h, read-out: Activity; in short: as §1
LOX IMVI = assay: Cytotoxicity against human LOXIMVI cells assessed as cell growth at 10 uM after 48 hrs by SRB assay relative to untreated control; details: read-out: Activity; in short: as §1
BT-549 = assay: Cytotoxicity against human BT549 cells assessed as cell growth at 10 uM after 48 hrs by SRB assay relative to untreated control; details: BT-549, 48 h, read-out: Activity; in short: as §1
M14 = assay: Cytotoxicity against human M14 cells assessed as cell growth at 10 uM after 48 hrs by SRB assay relative to untreated control; details: M14, 48 h, read-out: Activity; in short: as §1
HCT-15 = assay: Cytotoxicity against human HCT15 cells assessed as cell growth at 10 uM after 48 hrs by SRB assay relative to untreated control; details: HCT-15, 48 h, read-out: Activity; in short: as §1
NCI-H226 = assay: Cytotoxicity against human NCI-H226 cells assessed as cell growth at 10 uM after 48 hrs by SRB assay relative to untreated control; details: NCI-H226, 48 h, read-out: Activity; in short: as §3
CCRF-CEM = assay: Cytotoxicity against human CCRF-CEM cells assessed as cell growth at 10 uM after 48 hrs by SRB assay relative to untreated control; details: read-out: Activity; in short: as §1
[2] = Cytotoxicity against human UACC257 cells assessed as cell growth at 10 uM after 48 hrs by SRB assay relative to untreated control; details: UACC-257, 48 h, read-out: Activity; in short: as §2
OVCAR-3 = assay: Cytotoxicity against human OVCAR3 cells assessed as cell growth at 10 uM after 48 hrs by SRB assay relative to untreated control; details: OVCAR-3, 48 h, read-out: Activity; in short: as §3
786-0 = assay: Cytotoxicity against human […] cells assessed as cell growth at 10 uM after 48 hrs by SRB assay relative to untreated control; details: 786-0, 48 h, read-out: Activity; in short: as §1
Malme-3M = assay: Cytotoxicity against human MALME-3M cells assessed as cell growth at 10 uM after 48 hrs by SRB assay relative to untreated control; details: read-out: Activity; in short: as §1
SF-268 = assay: Cytotoxicity against human SF268 cells assessed as cell growth at 10 uM after 48 hrs by SRB assay relative to untreated control; details: SF-268, 48 h, read-out: Activity; in short: as §3
MCF7 = assay: Cytotoxicity against human MCF7 cells assessed as cell growth at 10 uM after 48 hrs by SRB assay relative to untreated control; details: MCF7, 48 h, read-out: Activity; in short: as §1
CAKI-1 = assay: Cytotoxicity against human Caki1 cells assessed as cell growth at 10 uM after 48 hrs by SRB assay relative to untreated control; details: CAKI-1, 48 h, read-out: Activity; in short: as §1

COc1ccc(C2=Nc3nc4ccccn4c3C(=O)[C@H](C)N2)cc1
growth at 10 µM (HT-29): 98.5%
growth at 10 µM (IGROV-1): 89.3%
growth at 10 µM (SK-OV-3): 94.7%
growth at 10 µM (K562): 86.8%
growth at 10 µM (MOLT-4): 84.4%
growth at 10 µM (SF-539): 97.3%
growth at 10 µM (MDA-MB-435): 90.2%
growth at 10 µM (U-251): 98.5%
growth at 10 µM (TK-10): 99.2%
growth at 10 µM (SW-620): 106%
growth at 10 µM (ACHN): 83.8%
growth at 10 µM (SNB-19): 99.1%
growth at 10 µM (NCI-H322M): 80.3%
growth at 10 µM [1]: 55.6%
growth at 10 µM (SF-295): 98.2%
growth at 10 µM (OVCAR-8): 97.4%
growth at 10 µM (T47D): 97%
growth at 10 µM (RPMI-8226): 88.5%
growth at 10 µM (HOP-92): 72.5%
growth at 10 µM (LOX IMVI): 87.6%
growth at 10 µM (BT-549): 85.7%
growth at 10 µM (M14): 95.4%
growth at 10 µM (HCT-15): 85.2%
growth at 10 µM (NCI-H226): 86.9%
growth at 10 µM (CCRF-CEM): 91.7%
growth at 10 µM [2]: 96.1%
growth at 10 µM (OVCAR-3): 98.3%
growth at 10 µM (786-0): 98.5%
growth at 10 µM (Malme-3M): 94.3%
growth at 10 µM (SF-268): 104%
growth at 10 µM (MCF7): 72%
growth at 10 µM (CAKI-1): 93.5%

COc1ccc(C2=Nc3nc4ccccn4c3C(=O)[C@H](Cc3ccccc3)N2)cc1
growth at 10 µM (HT-29): 117%
growth at 10 µM (IGROV-1): 107%
growth at 10 µM (SK-OV-3): 110%
growth at 10 µM (K562): 86%
growth at 10 µM (MOLT-4): 113%
growth at 10 µM (SF-539): 97.2%
growth at 10 µM (MDA-MB-435): 51.4%
growth at 10 µM (U-251): 95.3%
growth at 10 µM (TK-10): 133%
growth at 10 µM (SW-620): 100%
growth at 10 µM (ACHN): 101%
growth at 10 µM (SNB-19): 103%
growth at 10 µM (NCI-H322M): 106%
growth at 10 µM [1]: 83.5%
growth at 10 µM (SF-295): 92.5%
growth at 10 µM (OVCAR-8): 91.4%
growth at 10 µM (T47D): 98.8%
growth at 10 µM (RPMI-8226): 98.1%
growth at 10 µM (HOP-92): 95.6%
growth at 10 µM (LOX IMVI): 95.2%
growth at 10 µM (BT-549): 85.3%
growth at 10 µM (M14): 98.3%
growth at 10 µM (HCT-15): 101%
growth at 10 µM (NCI-H226): 98.6%
growth at 10 µM (CCRF-CEM): 99.4%
growth at 10 µM [2]: 92.3%
growth at 10 µM (OVCAR-3): 110%
growth at 10 µM (786-0): 101%
growth at 10 µM (Malme-3M): 97.6%
growth at 10 µM (SF-268): 105%
growth at 10 µM (MCF7): 90.1%
growth at 10 µM (CAKI-1): 87.7%
